Results taken from ChEMBL document CHEMBL3352266.
The source made the active and inactive calls. The rule behind the calls is not given here.

Experiments:
[1] = target: T1, Myeloperoxidase (Homo sapiens) (UniProt P05164); experiment: Inhibition of myeloperoxidase (unknown origin) assessed as reduction in H2O2 consumption by H2O2-specific electrode based assay
T1 sequence (whole entry): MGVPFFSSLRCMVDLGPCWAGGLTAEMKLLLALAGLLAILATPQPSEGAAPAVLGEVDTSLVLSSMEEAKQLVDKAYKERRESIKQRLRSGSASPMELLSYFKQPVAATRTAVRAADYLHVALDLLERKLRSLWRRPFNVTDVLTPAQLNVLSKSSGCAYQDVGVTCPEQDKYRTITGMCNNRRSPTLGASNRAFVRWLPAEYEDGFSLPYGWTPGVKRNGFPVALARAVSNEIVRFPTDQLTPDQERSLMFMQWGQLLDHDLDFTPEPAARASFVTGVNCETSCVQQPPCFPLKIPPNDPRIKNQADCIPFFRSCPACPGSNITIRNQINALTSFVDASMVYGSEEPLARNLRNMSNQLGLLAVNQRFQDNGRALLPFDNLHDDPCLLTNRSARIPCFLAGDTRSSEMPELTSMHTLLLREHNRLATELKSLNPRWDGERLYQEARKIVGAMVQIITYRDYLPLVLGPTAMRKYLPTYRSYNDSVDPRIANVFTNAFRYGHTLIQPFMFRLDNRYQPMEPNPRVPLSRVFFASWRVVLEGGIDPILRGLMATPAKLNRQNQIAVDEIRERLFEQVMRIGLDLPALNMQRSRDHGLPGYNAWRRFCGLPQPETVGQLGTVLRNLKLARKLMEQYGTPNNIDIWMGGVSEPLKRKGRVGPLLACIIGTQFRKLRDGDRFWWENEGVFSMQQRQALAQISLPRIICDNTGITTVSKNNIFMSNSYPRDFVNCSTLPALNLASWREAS
How it was run: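 An H2O2-specific electrode sat in a continuously stirred vessel holding 30 μM H2O2, 154 mM NaCl and varied inhibitor concentrations in 10 mM phosphate buffer, pH 7.4. H2O2 concentration was followed in real time to derive IC50.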

Myeloperoxidase = target: T2, Myeloperoxidase (Homo sapiens, UniProt P05164); experiment: Inhibition of myeloperoxidase (unknown origin) assessed as reduction in enzymatic hypochlorous acid production by spectrophotometry based taurine chlorination assay; format: single protein
T2 sequence (P05164 whole entry): T1 sequence (whole entry)
How it was run: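 Started with 40 μM H2O2 and stopped after 5 min with catalase. Developed with an equal volume of 500 uM TMB and 100 μM NaI in 300 mM acetate, pH 5.4. Absorbance read at 650 nm. IC50 given as mean of ≥3 trials ± SD.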

inhibition [1] | IC50 (Myeloperoxidase) [nM] | Compound
 | 1100 | C#Cc1ccc(-n2nc3ccccc3c2OC)cc1
 | > 10000 | CCCCCCCCn1nc2ccccc2c1OCC
 | 1660 | COc1c2ccccc2nn1-c1cccc(I)c1
 | 2030 | COc1c2ccccc2nn1-c1ccccc1
 | 2120 | CC(=O)OCC(C)n1[nH]c2ccccc2c1=O (configuration not stated)
Active | 403 | c1c2c(cc3c4n(nc13)CCCO4)OCO2
 | 4150 | c1ccc2c(c1)COc1c3ccccc3nn1-2
 | > 10000 | CC(CCl)n1c(=O)c2ccccc2n1S(C)(=O)=O (configuration not stated)
 | 2000 | COc1c2ccccc2nn1-c1ccc(I)cc1
 | > 10000 | CC(=O)OCC(C)n1c(=O)c2ccccc2n1C(C)=O (configuration not stated)
 | > 10000 | CC(=O)n1c2ccccc2c(=O)n1C(C)C
 | > 10000 | CC(C)n1c(=O)c2ccccc2n1S(C)(=O)=O
 | 3880 | CCCCCn1nc2ccccc2c1OC
Active | 711 | COc1c2cc3c(cc2nn1C(C)C)OCO3
Active | 359 | c1ccc2c3n(nc2c1)CCCO3
 | > 10000 | CC(CBr)n1c(=O)c2ccccc2n1CC(=O)N1CCOCC1 (configuration not stated)
Active | 94 | c1ccc2c3n(nc2c1)CCS3
 | 1950 | O=c1c2ccccc2[nH]n1CCCO

Continued, molecule first:

Compound | inhibition [1] | IC50 (Myeloperoxidase) [nM]
CCCCn1nc2ccccc2c1OC | Active | 910
COc1c2ccccc2nn1C(C)C | Active | 704
CCCCCCCCn1[nH]c2ccccc2c1=O |  | > 10000
c1ccc2c3n(nc2c1)CCCS3 | Active | 213
c1c2c(cc3c4n(nc13)CCCS4)OCO2 | Active | 140
O=c1c2ccccc2[nH]n1CCO |  | 2470
COCCOc1c2ccccc2nn1C(C)C |  | 1400
CC(C)n1c(=O)c2ccccc2n1CC(=O)N1CCOCC1 |  | > 10000
CCOc1c2ccccc2nn1C(C)C | Active | 722
COc1c2ccccc2nn1-c1cccc(Cl)c1 |  | 4770
COc1c2ccccc2nn1CCCCO |  | 1790
CCCCn1[nH]c2ccccc2c1=O | Active | 792
CC1(C)COc2c3ccccc3nn21 |  | 1030
COc1c2ccccc2nn1CCCCCO |  | 1540
CCCCn1nc2ccccc2c1OCC | Active | 807
c1c2c(cc3c4n(nc13)CCS4)OCO2 | Active | 87
CC(C)n1[nH]c2ccccc2c1=O | Active | 660
CCCCCCCCn1nc2ccccc2c1OC |  | > 10000
CC1COc2c3ccccc3nn21 (configuration not stated) | Active | 900
COCCn1nc2ccccc2c1OC |  | 1080
